Measured values reported in ChEMBL document CHEMBL2331385, “Evaluation of adamantane hydroxamates as botulinum neurotoxin inhibitors: synthesis, crystallography, modeling, kinetic and cellular based studies” (Bioorg Med Chem, 2013).
Activity calls are given as the source filed them. No cut-off for these calls is given here.

Key:
[1] = biological target: T1, Botulinum neurotoxin type A (Clostridium botulinum, UniProt P0DPI0); assay: Competitive inhibition of Clostridium botulinum BoNT/A Hall A hyper protease light chain (1-425aa) using SNAP-66mer (141-206aa) as substrate by FRET assay
[2] = biological target: T1, Botulinum neurotoxin type A; assay: Inhibition of Clostridium botulinum BoNT/A Hall A hyper protease light chain (1-425aa) using SNAPtide as substrate by FRET assay
In short: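 Recombinant BoNT/A light chain (residues 1-425) cleaving the FRET peptide SNAPtide at 5 μM, with 0.01 % Triton X-100. Inhibitor concentration varied; IC50 taken from fluorescence signal.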

[3] = Cytotoxicity against rat spinal cord cells at 50 uM after 22 hrs; assay type: cell-based
In short: (§1)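 Primary rat spinal cord cells or stem cell-derived neurons exposed to compound. Cytotoxicity judged from low overall protein signal on Western blot.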

[4] = biological target: Botulinum neurotoxin type A (Clostridium botulinum) (UniProt P0DPI0); assay: Inhibition of Clostridium botulinum BoNT/A protease light chain in stem cell-derived neurons (unknown origin) assessed as inhibition of SNAP-25 cleavage at 0.5 to 50 uM after 22 hrs by Western blot analysis
[5] = Cytotoxicity against stem cell-derived neurons (unknown origin) at 500 uM after 22 hrs; in short: as §1
[6] = Cytotoxicity against rat spinal cord cells at 500 uM after 22 hrs; assay type: cell-based; in short: as §1
[7] = Cytotoxicity against rat spinal cord cells at 20 uM after 22 hrs; assay type: cell-based; in short: as §1
[8] = biological target: Botulinum neurotoxin type A (Clostridium botulinum) (UniProt P0DPI0); assay: Inhibition of Clostridium botulinum BoNT/A protease light chain in rat spinal cord cells assessed as inhibition of SNAP-25 cleavage at 0.5 to 50 uM after 22 hrs by Western blot analysis; assay type: cell-based
[9] = Cytotoxicity against stem cell-derived neurons (unknown origin) at 20 uM after 22 hrs; in short: as §1

T1 sequence (P0DPI0 2-448 limits assumed): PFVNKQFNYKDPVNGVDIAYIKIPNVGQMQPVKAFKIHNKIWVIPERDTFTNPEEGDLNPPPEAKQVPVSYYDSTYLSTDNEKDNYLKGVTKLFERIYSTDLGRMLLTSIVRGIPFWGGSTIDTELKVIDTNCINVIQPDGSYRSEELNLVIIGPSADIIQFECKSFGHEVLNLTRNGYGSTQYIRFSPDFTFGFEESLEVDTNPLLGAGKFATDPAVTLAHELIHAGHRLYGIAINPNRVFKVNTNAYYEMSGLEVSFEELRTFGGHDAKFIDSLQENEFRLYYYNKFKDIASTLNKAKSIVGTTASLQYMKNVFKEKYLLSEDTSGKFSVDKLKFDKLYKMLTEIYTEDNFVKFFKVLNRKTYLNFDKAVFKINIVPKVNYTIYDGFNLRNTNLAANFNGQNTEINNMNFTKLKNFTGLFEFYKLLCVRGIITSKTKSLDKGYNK
Botulinum neurotoxin type A (Clostridium botulinum), sequence (P0DPI0 2-448 limits assumed): as above

SMILES: NCCCCCCCNC(=O)c1cc(CCC(=O)NO)c(CCC(O)(c2ccccc2)c2ccccc2)n1Cc1ccccc1
- Ki [1]: 760 nM

SMILES: O=C(CC12CC3CC(CC(Cl)(C3)C1)C2)NO
- IC50 [2]: 1400 nM

SMILES: O=C(CC12CC3CC(CC(Br)(C3)C1)C2)NO
- IC50 [2]: 1400 nM

SMILES: O=C(C[C@@H](CCO)c1ccc(Cl)cc1Cl)NO
- Ki [1]: 160 nM

SMILES: O=C(CC12CC3CC(C1)CC(c1ccc4c(c1)CCCC4)(C3)C2)NO
- IC50 [2]: 1000 nM

SMILES: O=C(CC12CC3CC(C1)CC(c1ccc(Cl)cc1)(C3)C2)NO
- IC50 [2]: 30 nM
- Ki [1]: 27 nM

SMILES: O=C(CC12CC3CC(C1)CC(c1ccc(Br)cc1)(C3)C2)NO
- IC50 [2]: 40 nM
- Activity [3]: Toxic
- Activity [4]: inactive
- Activity [5]: Non-toxic
- Activity [6]: Toxic
- Activity [7]: Toxic
- Activity [8]: inactive
- Ki [1]: 27 nM
- Activity [9]: Toxic

SMILES: O=C(CC12CC3CC(CC(CO)(C3)C1)C2)NO
- IC50 [2]: 3400 nM

SMILES: COC12CC3CC(CC(CC(=O)NO)(C3)C1)C2
- IC50 [2]: 5700 nM

SMILES: O=C(CC12CC3CC(C1)CC(c1ccc4ccccc4c1)(C3)C2)NO
- IC50 [2]: 300 nM

SMILES: CC(=O)OC12CC3CC(CC(CC(=O)NO)(C3)C1)C2
- IC50 [2]: 24000 nM

SMILES: O=C(CC12CC3CC(C1)CC(c1ccc(-c4ccccc4)cc1)(C3)C2)NO
- IC50 [2]: 200 nM

SMILES: COc1ccc(C23CC4CC(CC(CC(=O)NO)(C4)C2)C3)cc1
- IC50 [2]: 250 nM
- Activity [4]: inactive
- Activity [5]: Non-toxic
- Activity [6]: Toxic
- Activity [7]: Toxic
- Activity [8]: inactive
- Ki [1]: 130 nM
- Activity [9]: Toxic

SMILES: O=C(CC12CC3CC(C1)CC(C(=O)O)(C3)C2)NO
- IC50 [2]: > 500000 nM

SMILES: O=C(CC12CC3CC(C1)CC(c1ccccc1)(C3)C2)NO
- IC50 [2]: 500 nM
- Ki [1]: 750 nM

SMILES: Cc1ccc(C23CC4CC(CC(CC(=O)NO)(C4)C2)C3)cc1
- IC50 [2]: 250 nM

SMILES: O=C(CC12CC3CC(C1)CC(c1ccc([N+](=O)[O-])cc1[N+](=O)[O-])(C3)C2)NO
- IC50 [2]: 400 nM

SMILES: O=C(CC12CC3CC(C1)CC(c1ccc([N+](=O)[O-])cc1)(C3)C2)NO
- IC50 [2]: 500 nM
- Activity [4]: inactive
- Activity [5]: Non-toxic
- Activity [6]: Toxic
- Activity [7]: Toxic
- Activity [8]: inactive
- Activity [9]: Toxic

SMILES: O=C(CC12CC3CC(CC(C3)C1)C2)NO
- IC50 [2]: 1000 nM
- Ki [1]: 460 nM

SMILES: O=C(CC12CC3CC(CC(F)(C3)C1)C2)NO
- IC50 [2]: 3100 nM

SMILES: O=C(CC12CC3CC(CC(O)(C3)C1)C2)NO
- IC50 [2]: 23000 nM
